Screening data as filed in PubChem.
DENV2 CPE rescue: inhibitors of DENV2 cytopathic effect; DENV2-infected cells, cytopathic effect rescue, plate reader; CPE inhibition, % at 9.99 µM; 1.7% of 350,000 active; in the data active = CPE inhibition above about 20%, passing the limit was not always enough; inconclusive = no clear call, values can overlap the other calls; tested in BHK-21 cells
AF4-AF9 inh: blocks AF4 peptide binding to human AF9 | AlphaScreen, biotin-AF4 peptide binding to FLAG-AF9 | inhibition, % at 10 µM | 0.47% of 350,000 active | AID 651704;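 active = every replicate reaching a set inhibition limit, whatever the replicate mean, cut at about 25% in these data; inconclusive = mean inhibition reaches that limit but some replicates miss it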
S100A4 inh HTS: inhibitors of human S100A4 binding to myosin IIA peptide; P26447; 0.14% of 360,000 active; inhibition, % at 10.7 µM; AID 652163; S100A4/TAMRA-MyoIIA peptide fluorescence polarization;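 active = mean inhibition of at least 70% across replicates, with every replicate also reaching that level; inconclusive = mean inhibition reaches 70% but some replicates fall short; inactive = mean inhibition below 70%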
Target sequence (P26447 whole entry, looked up): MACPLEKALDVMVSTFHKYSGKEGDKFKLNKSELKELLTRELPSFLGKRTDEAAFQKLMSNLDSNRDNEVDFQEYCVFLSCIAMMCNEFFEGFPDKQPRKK
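Material: S100A4 monomer (human). Medium: Calcium-containing HEPES buffer, pH 7.2. Probe or stimulus: labelled myosin peptide probe, 5 nM. Compound dosing: one concentration per compound. Timing: polarization read 5 min after assay mix addition, stable 5–60 min. Benchmarks: DMSO as neutral control, TFP as positive control.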
PfHsp90 yeast 2: growth inhibition of yeast expressing Plasmodium Hsp90. inhibition, % at 9.4 µM. S. cerevisiae expressing PfHsp90, BacTiter-Glo ATP, 48 h; yeast lacking PDR1 and PDR3 efflux regulators. 0.32% of 310,000 active;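 active = every replicate shows inhibition above about 80%, whatever the replicate mean, limit read from the data; inconclusive = mean inhibition reaches the set limit but some replicate falls short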
rRNA inh HTS: inhibits bacterial ribosomal RNA function over humanized ribosomes; 1.6% of 350,000 active; GFP signal change (wild-type ribosome), % (test concentration not listed); E. coli WT GFP vs humanized-ribosome RFP mutants, fluorescence, 24 h; stronger effect = lower value; DMSO median 0, no signal -100; AID 720706;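 active = significant combined selectivity score with lowered wild-type GFP, culture density cut under 30%, mutant RFP and density less affected; inactive = any of these conditions unmet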
Cneo AK release: Cryptococcus neoformans lysis via adenylate kinase release; AID 651654; C. neoformans lysis, adenylate kinase release luminescence, 4 h; normalised: neutral wells 0, clomiphene wells 100; lysis activity, % at 15 µM; 0.2% of 360,000 active;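 active = mean lysis activity across replicates of at least 80%, whatever share of replicates individually reach that level; inactive = mean lysis activity below 80%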
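Material – log-phase Cryptococcus neoformans yeast cells · Input – 5 × 10^6 yeast cells/mL · Medium – fresh YPD growth medium · Doses – single compound concentration per well · Timing – static 4 h at 37 °C with compound, 1 h detection · Detection – adenylate kinase release luminescence · Read-out – signal increase indicating cell lysis · Control set – Clomiphene as positive lysis control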
A number is an active result; 0 = inactive; ? = inconclusive; - = not tested or not shown; ! = repeats disagree. The list is not random: actives were taken first. Their share in the collection is about 3.2%.

SMILES	DENV2 CPE rescue	AF4-AF9 inh	S100A4 inh HTS	PfHsp90 yeast 2	rRNA inh HTS	Cneo AK release
CC1COCC(C)N1C1=C(Cl)C(=O)c2ccccc2C1=O (configuration not stated)	0	27.4	0	0	0	0
Cc1ccc(C(=O)NCC(=O)OCC(=O)c2cc(C)n(Cc3ccco3)c2C)cc1	0	0	0	0	0	0
Cc1nc2ccc(NC(=S)NC3CCCCC3)cc2nc1C	-	0	0	0	-28	-
N#C[C@@H]1[C@H](c2ccc(C#Cc3ccccc3F)cc2)[C@H](CO)N1C(=O)C1CCC1	102	0	0	-	0	0
O=[N+]([O-])c1ccc(N/N=C/C=C/c2ccco2)cc1	0	0	0	0	-39.9	0
C[C@H](CO)N1C[C@H](C)[C@H](CN(C)Cc2ccccc2)Oc2ccc(N(C)C)cc2CC1=O	0	0	0	-	0	0
C[C@@H]1CN([C@@H](C)CO)C(=O)c2cc(NC(=O)CCCCCC(=O)Nc3ccccc3N)ccc2O[C@@H]1CN(C)CC1CCCCC1	0	0	0	-	0	-
Cc1cc(C(=O)Nc2cccc3c2O[C@@H](CN(C)S(=O)(=O)c2cn(C)cn2)[C@H](C)CN([C@@H](C)CO)C3=O)n(C)n1	?	0	0	-	0	0
COc1ccc(C(=O)N2CCCCC2c2cc(C(=O)NCc3cccnc3)no2)cc1 (configuration not stated)	32.8	0	0	-	0	0
O=C(N/N=C/c1c[nH]c2ccc(Br)cc12)c1ccc2c(c1)OCO2	0	0	0	0	-30	-
COc1ccccc1CN1[C@@H](CO)[C@@H]2c3ccccc3N(C(=O)c3cccnc3)C[C@@H]21	0	44.3	0	-	0	0
C[C@@H]1CN([C@@H](C)CO)C(=O)c2c(c3ccccc3n2C)-c2ccccc2CO[C@H]1CN(C)Cc1ccc2c(c1)OCCN2C	0	39.0	0	-	0	-
C[C@H](CO)N1C[C@H](C)[C@H](CN(C)S(=O)(=O)c2ccc(F)cc2)Oc2ccc(NC(=O)Nc3ccc4c(c3)OCO4)cc2CC1=O	0	0	0	-	0	-
COc1ccc(COC(=O)C2=C(C)NC(=O)NC2c2ccc(F)cc2)cc1 (configuration not stated)	60.8	0	0	0	0	0
CCN1C(=O)C(=O)c2cc(C)ccc21	0	-	0	0	0	0
C[C@H]1CN([C@@H](C)CO)C(=O)c2cc(NC(=O)Nc3cccc4ccccc34)ccc2O[C@H]1CN(C)C(=O)Nc1ccccc1	0	0	0	-	0	0
Cc1ccc(-c2cnc3c(c2)C(=O)N([C@H](C)CO)C[C@H](C)[C@@H](CN(C)C(=O)Cc2ccncc2)O3)cc1	27.1	0	0	-	0	0
COc1ccc(-c2csc(=Nc3ccccc3)n2CCO)cc1	0	37.9	0	0	0	0
CC(C)NC(=O)N1C[C@H]2[C@@H](c3ccccc31)[C@@H](CO)N2Cc1ccccc1	0	0	0	-	0	0
C=CCn1c(-c2ccc(OC)cc2)csc1=Nc1c(C)n(C)n(-c2ccccc2)c1=O	-	-	-	0	-	0
CCC(CO)Oc1cc(NC(=O)c2ccc(F)cc2)c2ncn(C(C)C)c2c1 (configuration not stated)	?	0	0	0	0	0
C=CCOC(=O)C1=C[C@H](c2coc3ccccc3c2=O)C[C@H](OCc2ccc(CO)cc2)O1	0	0	0	0	-21	0
O=C(NCc1ccccc1Cl)[C@H]1CCCN1C(=O)[C@H]1CCCN1C(=O)c1cccc2ccccc12	?	0	0	-	-22.9	-
Clc1ccccc1-c1nnc2sc(CCc3ccccc3)nn12	0	0	0	-	-18.6	0
